Reference: article PMC3788622 (Journal of Medicinal Chemistry, 2013)
Entries after “also recorded” stand apart in the source; their conditions may differ.

Columns and labels:
[1] = tested on: LNCaP xenografts; conditions: immunocompromised mice, three sc injections at 1 mg/kg; cited from earlier work
[2] = tested on: male C57BL/6J mice; test: Escalating single dose subcutaneous injections: animal weight and behavior; format: in vivo, mouse; conditions: single sc injection at 1, 3, and 10 mg/kg, observed 9 days
Summary of the method: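 Male C57BL/6J mice, 8 weeks old, were acclimatised 3 days after arrival. Groups of four received one sc dose of 1, 3 or 10 mg/kg in up to 200 μL 25% DMSO/saline. Doses were set by UV/vis using ε 69 500 M–1·cm–1 near 315 nm. Mice were weighed daily for 9 days, then sacrificed. Humane end point was visible duress or weight loss over 15% of starting weight.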

[3] = tested on: male C57BL/6J mice; test: Histopathology after multiple subcutaneous injections; format: in vivo, mouse; conditions: 1 mg/kg sc every 3 days, three injections
[4] = tested on: male C57BL/6J mice; test: Serum markers of liver and kidney damage after multiple subcutaneous injections; format: in vivo, mouse; conditions: 1 mg/kg sc every 3 days, three injections
Summary of the method: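 Male C57BL/6J mice, 8 weeks old, were dosed in groups of three with 1 mg/kg sc every 3 days for three injections and sacrificed 2 days after the last. Weight was recorded on injection days and at the end point. Retro-orbital blood was spun at 6000 rpm for 5 min. Serum ALT, AST, total bilirubin, BUN and creatinine were assayed blinded.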

[5] = tested on: male C57BL/6J mice; test: Histopathology after single subcutaneous injection; format: in vivo, mouse
Summary of the method: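 After the single sc dose (1, 3 or 10 mg/kg, 25% DMSO/saline, 9-day observation), two representative mice per group were fixed in 10% formalin. A veterinary pathologist examined cecum, duodenum, heart, ileum, kidney, liver, lung, pancreas, spleen and stomach, blinded to animal identity.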

[6] = tested on: p53; test: p53 protein ELISA; format: cell-based; conditions: LNCaP cells, 10 μM, 72 h
Summary of the method: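 LNCaP cells were treated with 10 μM test compound for 72 h. Controls were DMSO vehicle and 1 μM doxorubicin for 24 h. RPB1 was measured with an RPB1-specific ELISA kit and total p53 with a pan-p53 ELISA kit, each following the kit instructions, in biological triplicates.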

[7] = tested on: p53; conditions: cited from earlier work
[8] = tested on: male C57BL/6J mice; test: Serum markers of liver and kidney damage after single subcutaneous injection; format: in vivo, mouse; conditions: single sc dose 1, 3, 10 mg/kg; dose stated in the value
Summary of the method: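 All mice from the single sc dose groups (1, 3, 10 mg/kg in 25% DMSO/saline, n = 4, 9-day observation) were bled retro-orbitally. Serum was obtained by centrifugation at 6000 rpm for 5 min. ALT, AST, total bilirubin, BUN and creatinine were measured externally, blinded to animal identity.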

Weight loss [2]: significant weight loss only at 10 mg/kg
SMILES: CN(CCCNC(=O)c1cccc(C(=O)O)c1)CCCNC(=O)c1cc(NC(=O)c2cc(NC(=O)c3cc(NC(=O)c4nc(NC(=O)[C@H](N)CCNC(=O)c5cc(NC(=O)c6cc(NC(=O)c7cc(NC(=O)c8nccn8C)cn7C)cn6C)cn5C)cn4C)cn3C)cn2C)cn1C [Polyamide 1, ImPyPyPy-2-(R)^H2Nγ-ImPyPyPy∼NHMe∼IPA]
Growth of LNCaP xenografts [1]: suppress the growth of LNCaP xenografts
Kidney lesions by histopathology (in words) [3]: mild variable tubular attenuation, karyomegaly, and epithelial necrosis and apoptosis
Liver lesions by histopathology (in words) [3]: mild multifocal hepatocellular necrosis and apoptosis
Alteration of liver and kidney serum markers (in words) [4]: elevated AST and ALT
Liver lesions by histopathology (in words) ([5]; single sc dose 3 mg/kg): Mild hepatocellular necrosis and apoptosis
Kidney lesions by histopathology (in words) ([5]; single sc dose 10 mg/kg): Milder tubular regeneration and karyomegaly
Liver lesions by histopathology (in words) ([5]; single sc dose 10 mg/kg): Mild hepatocellular necrosis and apoptosis
Cellular level of p53 protein [6]: increases
Effect on cellular p53 protein [7]: increase cellular p53 protein
Elevation of serum markers of liver and kidney damage (in words) [8]: significant elevation of AST, ALT, and total bilirubin at 10 mg/kg; also recorded: moderate elevation of ALT at 3 mg/kg; also recorded: Elevation of creatinine and blood urea nitrogen (BUN) was not observed for any dose level
